An excerpt weighted towards active compounds, which were near 3.1% of everything screened.
OX1R antag-1: OX1R (human) antagonism; O43613; OX1R-expressing cells, FRET antagonist read-out; inhibition, % at 6.6 µM; hit rate 1.8% among 330,000; AID 485270; in the data active = inhibition mostly above about 38%, no sharp cut-off; inactive = mostly below about 40%;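 note: 0% = agonist challenge alone and 100% = reference antagonist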
GPR7 antag: human neuropeptides B/W receptor 1 antagonism | GPR7-expressing cells, fluorescence antagonist assay | inhibition, % at 4.4 µM | hit rate 1.1% among 290,000 | AID 1861; in the data active = inhibition above about 16%, passing the limit was not always enough;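 note: cells stimulated with the agonist NPW; 0% = agonist with vehicle and 100% = vehicle without agonist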
Target sequence (P48145 whole entry, looked up): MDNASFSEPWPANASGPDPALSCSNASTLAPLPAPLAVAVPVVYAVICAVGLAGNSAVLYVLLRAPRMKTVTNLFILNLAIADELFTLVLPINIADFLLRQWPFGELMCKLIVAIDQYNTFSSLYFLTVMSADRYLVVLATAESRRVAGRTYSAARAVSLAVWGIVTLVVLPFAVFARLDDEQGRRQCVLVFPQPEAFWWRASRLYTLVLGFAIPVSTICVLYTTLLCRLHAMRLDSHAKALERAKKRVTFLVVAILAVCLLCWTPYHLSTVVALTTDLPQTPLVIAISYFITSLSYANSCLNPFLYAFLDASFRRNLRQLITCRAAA
OX1R antag-2: human HCRTR1 antagonism. O43613. CHO/OX1R cells, Fluo-8 calcium fluorescence, orexin A. inhibition, % at 5 µM. hit rate 0.43% among 330,000. AID 434989;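 active = inhibition above its plate's threshold, mean inhibition of all tested compounds on the plate plus 3 SD, cut at about 37% in these data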;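 note: 0% = orexin A challenge wells and 100% = SB-334867-A antagonist wells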
CHO parental Ca: signal in parental CHO cells, OX1R antagonist counter-screen; parental CHO-K1, ATP-induced calcium, Fluo-8 fluorescence; inhibition, % at 5.6 µM; hit rate 0.63% among 330,000; AID 463079;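 active = inhibition above that plate's mean sample inhibition plus 3 SD, cut at about 26% in these data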;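 note: 0% = ATP-challenged DMSO wells and 100% = DMSO wells without ATP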
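material = parental CHO cells | also added = ATP as calcium-mobilizing challenge | dosing = single point at 5.6 µM | detection = intracellular calcium via Fluo-8 no-wash fluorescent dye | read-out = % inhibition | benchmarks = low control ATP plus DMSO, high control DMSO only | repeats = one well per compound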
GalR3 antagonist: antagonists of human GalR3; O60755; HEK293 GalR3-CNG cAMP membrane potential fluorescence; galR3 body fused to GalR1 C-terminus; inhibition, % at 3 µM; hit rate 0.44% among 360,000;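 active = inhibition above the screen-wide average plus 3 SD, cut at about 13% in these data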;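 note: forskolin and galanin both at EC90 stimulate the cells; cAMP rise reported by CNG channel membrane potential dye signal; 0% = forskolin plus galanin with DMSO and 100% = forskolin alone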
Target sequence (O60755 1-299 limits assumed): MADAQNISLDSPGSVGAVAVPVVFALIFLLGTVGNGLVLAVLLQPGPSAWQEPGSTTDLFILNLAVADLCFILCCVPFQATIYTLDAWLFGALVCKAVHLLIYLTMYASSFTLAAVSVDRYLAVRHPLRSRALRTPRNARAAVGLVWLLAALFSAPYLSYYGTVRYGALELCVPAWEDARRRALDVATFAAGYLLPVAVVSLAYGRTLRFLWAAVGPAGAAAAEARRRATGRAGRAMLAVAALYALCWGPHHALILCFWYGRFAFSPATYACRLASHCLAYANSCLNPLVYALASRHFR
GPR7 antag cf: human GPR7 antagonism, confirmation assay; shares compounds with GPR7 antag; GPR7-expressing cells, calcium fluorescence antagonist mode; inhibition, % at 4.4 µM; hit rate 52% among 2,400; AID 1952; in the data active = inhibition above about 24%;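 note: stimulated with the GPR7 agonist NPW; 0% = agonist plus vehicle and 100% = vehicle alone without agonist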
MCHR1 antag: counter-screen for GPR7 antagonists: antagonists of human MCHR1; shares compounds with GPR7 antag; MCHR1-expressing cells, fluorescence antagonist assay; inhibition, % at 4.4 µM; hit rate 62% among 2,400; AID 2148; in the data active = inhibition above about 22%;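 note: 0% = vehicle with agonist and 100% = vehicle without agonist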
* marks the source's active call; other numbers are inactive results; . = not tested or not shown.

SMILES	OX1R antag-1	GPR7 antag	OX1R antag-2	CHO parental Ca	GalR3 antagonist	GPR7 antag cf	MCHR1 antag
CCC(=O)c1cn(CC(=O)Nc2ccccc2Cl)c2ccccc12	20	26*	-8	-13	-10	12	16
COc1ccc(-c2noc(COc3ccc4ccccc4c3Br)n2)cc1OC	4	21*	4	-3	4	-3	-5
CCOC(=O)N/N=C/c1ccc(N(CC)CC)cc1O	13	14	2	5	-1	.	.
CC(C(=O)N1CCc2ccccc2C1)N1C(=O)c2ccccc2C1=O (centres undefined)	9	-6	-17	-9	-5	.	.
CCOc1ccc(-c2cc(NC(=O)c3c(F)cccc3F)c(C(=O)O)s2)cc1	.	51*	.	.	-11	26*	28*
COc1ccc(C(N)c2csc(Nc3ccc(S(C)(=O)=O)cc3)n2)cc1 (centres undefined)	.	.	.	.	-7	.	.
COc1ccc(-c2n[nH]c(C(F)(F)F)c2-c2cc3ccccc3o2)c(O)c1	2	29*	52*	78*	-6	32*	71*
CCOC(=O)c1ccc(S(=O)(=O)NC2CCC(C)CC2)cc1 (centres undefined)	16	.	13	-14	-5	.	.
Cc1cc(SCC(=O)OCC(=O)N(C)C2CCS(=O)(=O)C2)c(C)cc1Br (centres undefined)	18	.	-9	14	-5	.	.
Cc1ccccc1NC(=O)CSCc1nc(N)nc(Nc2ccccc2C)n1	30	21*	-11	-9	-4	-2	6
Cc1[nH]nc2c1C(c1cccs1)C(C#N)=C(N)O2 (centres undefined)	18	40*	0	-6	3	5	6
CC1CCCN(C(=O)CCNS(=O)(=O)c2ccc3c(c2)c(=O)n(C)c(=O)n3C)C1 (centres undefined)	16	-10	-4	-19	-6	.	.
CC1(C)Cc2ccccc2C(COc2ccccc2)=N1	.	26*	.	.	-8	-1	0
Cc1c(NC(=O)c2cccs2)cccc1-c1nc2ccccc2s1	-12	33*	4	13	-6	45*	64*
CCC(C)(C)NC(=O)c1cc(S(=O)(=O)N2CCCCC2)ccc1N1CCOCC1	15	10	-44	-13	-6	.	.
CC(=O)Nc1ccc(NC(=O)c2ccc(CN3CCc4ccccc4C3)cc2)cc1	4	-10	-9	-4	-10	.	.
CCC(C)(C(=O)NC1CCCC1)N(Cc1ccco1)C(=O)c1ccc2c(c1)OCO2 (centres undefined)	11	31*	-30	-11	-7	37*	20
CCN(CC)S(=O)(=O)c1ccc(NC(=O)COc2nc3ccccc3nc2N2CCOCC2)cc1	6	24*	-23	-7	-1	4	7
CN1C2CCC1/C(=C\c1ccccc1F)C(=O)/C2=C/c1ccccc1F	1	28*	-1	-11	-2	22	34*
COc1cccc(-c2nc(NCc3ccco3)c3ccccc3n2)c1O	29	-16	-20	-5	-8	.	.
CC(=O)Oc1c(I)cc(I)cc1C(=O)Nc1ccc(Cl)cc1	80*	27*	9	58*	-5	6	61*
Cc1cc(C(=O)N[C@H](c2ccccc2)[C@@]2(C)C[C@@H]2[C@@H](C)C(=O)Nc2ccc3ccccc3c2)no1	50	29*	5	-11	-10	46*	64*
Cc1ccc(C)c(OCCC(=O)NNC(=O)c2ccncc2)c1	12	.	3	4	-3	.	.
CC(=O)c1ccc(NC(=O)c2ccccc2-c2ccccc2C(=O)O)cc1	21	27*	-13	-4	-4	1	-2
O=C(NCCCn1ccnc1)c1nc(Cn2cc(Br)cn2)no1	11	-25	-5	4	-9	.	.
SMILES	OX1R antag-1	GPR7 antag	OX1R antag-2	CHO parental Ca	GalR3 antagonist	GPR7 antag cf	MCHR1 antag
COc1ccc(C(CCNCc2ccc(OC)c(OC)c2)c2ccc(F)cc2)cc1 (centres undefined)	10	31*	-11	4	-2	52*	80*
CCCCCc1ccc(C2=NNC(=O)CC2)cc1	-1	-4	-3	2	-2	.	.
COc1ccc(CN2CCC(=O)N([C@H](CO)Cc3ccccc3)CC2)cc1OC	19	-2	-22	-15	3	.	.
CS(=O)(=O)c1ncc(Cl)c(C(=O)Nc2ccc(OC(F)F)cc2)n1	53*	51*	14	14	.	88*	94*
CCn1c(=O)c(=O)[nH]c2cc(C(=O)NC3CCCc4ccccc43)ccc21 (centres undefined)	3	23*	-15	-11	-5	3	5
CC(=O)Oc1ccccc1/C=C/c1ccc2ccccc2[n+]1C	66*	-3	-5	-15	-6	.	.
c1ccc(C(Cc2nc(-c3ccncc3)no2)c2ccccc2)cc1	18	50*	6	19	10	54*	45*
NC1=NC2(CCCCC2)N=C(Nc2ccc(Br)cc2)N1	7	-8	-15	2	-2	.	.
CN(C)c1ccc(/C=C(\C#N)c2ccccc2)cc1	.	0	.	.	.	.	.
Cc1ccccc1Nc1nc(NCc2ccco2)c2ccccc2n1	38	27*	10	11	-10	14	63*
CCC(C)(C(=O)NC1CCCC1)N(Cc1ccco1)C(=O)Cc1cccs1 (centres undefined)	19	38*	-20	-16	-4	33*	23*
CCSc1ncc(/C=N/Nc2ccccc2)n1C	12	-13	-23	-28	-4	.	.
COc1ccc(Br)cc1/C=C/C(=O)c1ccc(NC(C)=O)cc1	58	6	-5	-6	-5	.	.
CCc1nnc(N2CCN(c3ncnc4c3oc3ccccc34)CC2)s1	.	-11	.	.	6	.	.
CC1CC1C(=O)Nc1cc(C(F)(F)F)ccc1N1CCOCC1 (centres undefined)	16	11	-9	-11	-4	.	.
CCOC(=O)CC1(C)Oc2cc(Cl)ccc2N1S(=O)(=O)c1ccc(C)cc1 (centres undefined)	.	.	.	.	-7	.	.
COc1cccc(CNC(=O)C2CCC(=O)N(CCc3cccc(F)c3)C2)c1 (centres undefined)	9	-12	-13	-10	-1	.	.
O=c1c2ccccc2oc2ccccc12	.	.	.	.	-5	.	.
Cc1ccc(S(=O)(=O)Nc2ccc3cn[nH]c3c2)c(C)c1	5	.	-18	-8	-6	.	.
Cc1nnc(NC(=O)CSc2nnc3ncccn23)s1	-8	2	-2	9	-8	.	.
